Screens deposited in PubChem by several laboratories.
Lipid droplet: inhibitors of hepatocyte lipid droplet formation, primary screen, imaging, high-throughput imaging, BODIPY stain; AML12 mouse hepatocytes, oleate lipid droplets; inhibition, % at 6.5 µM; hit rate 0.4% among 240,000;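 active = lipid droplet intensity inhibited by at least 50%, with more than 500 cells counted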
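Material – mouse AML12 hepatocyte cell line, fixed after treatment · Compound dosing – one dose, 6.5 µM compound · Times – compound with oleate, overnight · Measured by – Image-based BODIPY and DAPI two-channel analysis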
HTR5A inv ag: HTR5A inverse agonists in luminescence cell assay, primary screen, counter-screen for OPRM1-OPRD1 heterodimer inverse agonist project, full-deck HTS. AID 504634, 2011. inhibition, % at 9.3 µM. hit rate 0.083% among 340,000. 5-hydroxytryptamine receptor 5A (Homo sapiens), P47898. HTR5A cell line, inverse agonism; in the data active = inhibition mostly above about 23%, no sharp cut-off; inactive = mostly below about 18%
MOR-DOR ag-1: agonists of OPRM1-OPRD1 heterodimerization, primary screen, cell-based, luminescence; Mu-type opioid receptor (Homo sapiens) + Delta-type opioid receptor (Homo sapiens), …; hit rate 0.3% among 340,000; activation, % at 9.3 µM; cells
Target sequence (P35372 whole entry, looked up): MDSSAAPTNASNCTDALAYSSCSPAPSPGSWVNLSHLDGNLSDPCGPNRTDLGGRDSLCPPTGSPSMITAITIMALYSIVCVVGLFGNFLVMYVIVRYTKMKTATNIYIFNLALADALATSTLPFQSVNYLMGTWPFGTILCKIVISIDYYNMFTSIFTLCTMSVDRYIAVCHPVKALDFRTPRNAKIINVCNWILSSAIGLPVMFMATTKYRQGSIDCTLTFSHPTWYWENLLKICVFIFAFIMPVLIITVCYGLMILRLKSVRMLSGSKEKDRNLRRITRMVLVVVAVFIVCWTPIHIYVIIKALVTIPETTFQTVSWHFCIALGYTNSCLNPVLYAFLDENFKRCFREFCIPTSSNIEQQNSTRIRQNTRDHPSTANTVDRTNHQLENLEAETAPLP
Target sequence (P41143 whole entry, looked up): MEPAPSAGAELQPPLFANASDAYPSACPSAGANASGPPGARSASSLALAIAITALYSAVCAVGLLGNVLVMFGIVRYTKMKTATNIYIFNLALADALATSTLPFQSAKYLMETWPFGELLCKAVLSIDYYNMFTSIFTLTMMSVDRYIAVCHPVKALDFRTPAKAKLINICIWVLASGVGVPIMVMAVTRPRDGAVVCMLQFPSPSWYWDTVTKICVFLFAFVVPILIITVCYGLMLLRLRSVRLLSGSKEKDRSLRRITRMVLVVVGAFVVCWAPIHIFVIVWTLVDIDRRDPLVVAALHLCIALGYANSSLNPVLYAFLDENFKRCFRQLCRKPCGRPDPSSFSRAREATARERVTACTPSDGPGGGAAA
MOR-DOR inv ag: inverse agonists of MOR-DOR heterodimerization, primary screen, cell-based, luminescence; Mu-type opioid receptor (Homo sapiens) + Delta-type opioid receptor (Homo sapiens), …; cell-based MOR-DOR heterodimer luminescence, inverse agonism; inhibition, % at 9.3 µM; hit rate 0.21% among 340,000; in the data active = inhibition above about 22%, passing the limit was not always enough
HTR5A ag ctr: HTR5A agonists in luminescence cell assay, primary screen, counter-screen for OPRM1-OPRD1 heterodimer agonist project, full-deck HTS. activation, % at 9.3 µM. cell-based. hit rate 0.61% among 340,000. 5-hydroxytryptamine receptor 5A (Homo sapiens), P47898; in the data active = activation mostly above about 9.5%, no sharp cut-off; inactive = mostly below about 7.6%
MOR-DOR ag-2: OPRM1-OPRD1 heterodimerization promoters, counter-screen for HTR5A agonist project, cell-based, luminescence; shares compounds with HTR5A ag ctr; U2OS counter-screen cells, complementation luminescence, 3 h; AID 504913, 2011; activation, % at 9.3 µM; hit rate 13% among 800
HTR5A ag confirm: HTR5A agonists, retest of hits, confirmation, cell-based, luminescence. activation, % at 9.3 µM. HTR5A agonist cell assay. shares compounds with HTR5A ag ctr. hit rate 17% among 800; in the data active = activation above about 17%
A number is an active result. A selection: hits, their analogues and other compounds. The true share with any hit is near 1.4%. Rule as the data show it, unless noted: active = activation above about 18%; inactive = the rest.

NC(=O)CSc1nnc(-c2ccco2)n1-c1ccccc1 was read as Lipid droplet inactive, HTR5A inv ag inactive, MOR-DOR ag-1 inactive, MOR-DOR inv ag inactive and HTR5A ag ctr inactive.
`COc1ccc(NC(=O)C2CCCN(CCCc3ccccc3)C2)cc1OCC(C)C` (stereo not given) gave Lipid droplet inactive, HTR5A inv ag inactive, MOR-DOR ag-1 inactive, MOR-DOR inv ag inactive, HTR5A ag ctr 16, MOR-DOR ag-2 inactive and HTR5A ag confirm inactive.
COc1ccc(C(CNc2ccc(C(F)(F)F)cn2)N(C)C)cc1OC (stereo not given) was read as Lipid droplet inactive, HTR5A inv ag inactive, MOR-DOR ag-1 inactive, MOR-DOR inv ag inactive, HTR5A ag ctr 18.8, MOR-DOR ag-2 inactive and HTR5A ag confirm inactive.
Screening COc1ccc(/C=C2\SC(=S)N(CC3CCCO3)C2=O)cc1 (stereo not given) returned Lipid droplet inactive, HTR5A inv ag inactive, MOR-DOR ag-1 inactive, MOR-DOR inv ag inactive and HTR5A ag ctr inactive.
CN(C)Cc1nc2ccccc2c(=O)n1Cc1nc(-c2cc3ccccc3o2)cs1 was read as HTR5A inv ag inactive, MOR-DOR ag-1 inactive, MOR-DOR inv ag inactive, HTR5A ag ctr 17, MOR-DOR ag-2 inactive and HTR5A ag confirm inactive.
Cc1ccc(N2CC(C(=O)N3CCC(C(=O)NC(C)(C)C)CC3)CC2=O)cc1 (stereo not given) was read as Lipid droplet inactive, HTR5A inv ag inactive, MOR-DOR ag-1 inactive, MOR-DOR inv ag inactive and HTR5A ag ctr inactive.
`COc1ccc(S(=O)(=O)N(CC(=O)NCc2ccco2)c2ccccc2OC)cc1` gave Lipid droplet inactive, HTR5A inv ag inactive, MOR-DOR ag-1 inactive, MOR-DOR inv ag inactive, HTR5A ag ctr 17, MOR-DOR ag-2 inactive and HTR5A ag confirm inactive.
Screening COc1ccc(CNC(=O)CC2C[C@H](C(=O)N3CCCCC3)[C@@]3(C)c4[nH]c5ccccc5c4CCN3C2=O)cc1OC (stereo not given in full) returned HTR5A inv ag inactive, MOR-DOR ag-1 inactive, MOR-DOR inv ag inactive and HTR5A ag ctr inactive.
For NS(=O)(=O)c1ccc(CCNC(=O)COC(=O)/C=C/c2ccc(Cl)cc2)cc1 the results were Lipid droplet inactive, HTR5A inv ag inactive, MOR-DOR ag-1 inactive, MOR-DOR inv ag inactive and HTR5A ag ctr inactive.
`Cc1nc(-c2ccccc2Cl)sc1C(=O)/C=C/N(C)C` gave Lipid droplet inactive, HTR5A inv ag inactive, MOR-DOR ag-1 inactive, MOR-DOR inv ag inactive and HTR5A ag ctr inactive.
`CCCCCNC(=O)CSC1=N/C(=C\c2ccc(Cl)c(Cl)c2)C(=O)N1CC` gave Lipid droplet inactive, HTR5A inv ag inactive, MOR-DOR ag-1 inactive, MOR-DOR inv ag inactive and HTR5A ag ctr inactive.
COc1ccccc1C(CNC(=O)c1ccc(S(=O)(=O)N2CCCCC2)cc1)N(C)C (stereo not given) was read as HTR5A inv ag inactive, MOR-DOR ag-1 inactive, MOR-DOR inv ag inactive and HTR5A ag ctr inactive.
For Cc1cccc2sc(NNC(=O)c3ccc(S(=O)(=O)N4CCCC(C)C4)cc3)nc12 (stereo not given) the results were Lipid droplet inactive, HTR5A inv ag inactive, MOR-DOR ag-1 inactive, MOR-DOR inv ag inactive, HTR5A ag ctr 17, MOR-DOR ag-2 inactive and HTR5A ag confirm inactive.
COc1cc(/C=C/C(=O)O)cc(OC)c1OC was read as Lipid droplet inactive, HTR5A inv ag inactive, MOR-DOR ag-1 inactive, MOR-DOR inv ag inactive, HTR5A ag ctr 39, MOR-DOR ag-2 inactive and HTR5A ag confirm inactive.
Screening COc1ccccc1C1CC(=O)Oc2c(C(C)C)ccc(C)c21 (stereo not given) returned HTR5A inv ag inactive, MOR-DOR ag-1 inactive, MOR-DOR inv ag inactive and HTR5A ag ctr inactive.
For COc1ccc(C(=O)NC2CCCCCC2)cc1S(=O)(=O)Nc1ccc(Br)cc1 the results were Lipid droplet inactive, HTR5A inv ag inactive, MOR-DOR ag-1 inactive, MOR-DOR inv ag inactive, HTR5A ag ctr 15, MOR-DOR ag-2 inactive and HTR5A ag confirm inactive.
Screening CCN(CC(=O)Nc1c(F)cccc1F)C(=O)c1cc(C)oc1C returned HTR5A inv ag inactive, MOR-DOR ag-1 inactive, MOR-DOR inv ag inactive and HTR5A ag ctr inactive.
Screening Cc1cc(C(C)(C)C)c(O)c(C)c1CC1=NCCN1 returned HTR5A inv ag inactive, MOR-DOR ag-1 inactive, MOR-DOR inv ag inactive, HTR5A ag ctr 84, MOR-DOR ag-2 inactive and HTR5A ag confirm 86.
`Cc1ccc(NC(=O)CSc2cn[nH]n2)cc1` gave Lipid droplet inactive, HTR5A inv ag inactive, MOR-DOR ag-1 inactive, MOR-DOR inv ag inactive and HTR5A ag ctr inactive.
Screening NC(=O)C1=C(N=C2CCCCC2)CCCC1 returned HTR5A inv ag inactive, MOR-DOR ag-1 inactive, MOR-DOR inv ag inactive, HTR5A ag ctr 18, MOR-DOR ag-2 inactive and HTR5A ag confirm inactive.
`O=C(NC1CC1)c1cccc(NC(=O)c2cnn(-c3ccccc3)n2)c1` gave HTR5A inv ag inactive, MOR-DOR ag-1 inactive, MOR-DOR inv ag inactive and HTR5A ag ctr inactive.
For CCOc1cccc(N2CCN(CCNC(=O)Nc3ccc(C)cc3)CC2)c1C the results were Lipid droplet inactive, HTR5A inv ag inactive, MOR-DOR ag-1 inactive, MOR-DOR inv ag inactive, HTR5A ag ctr 15.4, MOR-DOR ag-2 inactive and HTR5A ag confirm 20.2.
Screening CCCn1ncc(CN2CCC(CO)(CC3CCCCO3)CC2)c1C (stereo not given) returned Lipid droplet inactive, HTR5A inv ag inactive, MOR-DOR ag-1 inactive, MOR-DOR inv ag inactive and HTR5A ag ctr inactive.
CC(C)N=c1scc(-c2cccs2)n1/N=C/c1ccc(O)c(O)c1O was read as Lipid droplet inactive, HTR5A inv ag inactive, MOR-DOR ag-1 inactive, MOR-DOR inv ag inactive, HTR5A ag ctr 14.4, MOR-DOR ag-2 19.8 and HTR5A ag confirm inactive.
For CCN(C(=O)CSc1nc2scc(-c3ccccc3)c2c(=O)n1N)C1CCS(=O)(=O)C1 (stereo not given) the results were HTR5A inv ag inactive, MOR-DOR ag-1 inactive, MOR-DOR inv ag inactive and HTR5A ag ctr inactive.
For Oc1c(C(c2cccs2)N2CCN(c3cccc(Cl)c3)CC2)sc2ncnn12 (stereo not given) the results were Lipid droplet inactive, HTR5A inv ag inactive, MOR-DOR ag-1 inactive, MOR-DOR inv ag inactive, HTR5A ag ctr 17.5, MOR-DOR ag-2 inactive and HTR5A ag confirm inactive.
`CCC(O)c1nc2ccccc2n1CCc1ccccc1` (stereo not given) gave Lipid droplet inactive, HTR5A inv ag inactive, MOR-DOR ag-1 inactive, MOR-DOR inv ag inactive and HTR5A ag ctr inactive.
`C[C@@]12CCC=C[C@H]1[C@H](c1ccc(/C=C/c3ccccc3)cc1F)N(Cc1ccccc1)C2=O` gave Lipid droplet inactive, HTR5A inv ag inactive, MOR-DOR ag-1 inactive, MOR-DOR inv ag inactive and HTR5A ag ctr inactive.
